Screening data from PubChem.
Sampled rows, rich in hits. Any-hit rate of the full collection: about 3.5%.
PGC1a acetyl inh: lowers PGC1a acetylation signal in U2OS cells | AlphaScreen anti-acetyl-lysine; with virally co-expressed GCN5 acetyltransferase | inhibition, % at 15.6 µM | 0.17% of 350,000 active;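 active means every replicate shows inhibition of at least 40%; inconclusive means mean inhibition at least 40% but some replicate below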
rRNA inh HTS: inhibits bacterial ribosomal RNA function over humanized ribosomes; E. coli WT GFP vs humanized-ribosome RFP mutants, fluorescence, 24 h; hits give low values; DMSO median 0, no signal -100; 1.6% of 350,000 active; GFP signal change (wild-type ribosome), % (test concentration not listed); AID 720706;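 active means significant combined selectivity score with lowered wild-type GFP, culture density cut under 30%, mutant RFP and density less affected; inactive means any of these conditions unmet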
DENV2 CPE: DENV2-induced cell death inhibition. DENV2-infected cells, cytopathic effect rescue, plate reader. AID 651640. CPE inhibition, % at 9.99 µM. 1.7% of 350,000 active; in the data active means CPE inhibition above about 20%, passing the limit was not always enough; inconclusive means no clear call, values can overlap the other calls; tested in BHK-21 cells
PglD DTNB: inhibitors of Campylobacter jejuni PglD acetyltransferase; purified PglD enzyme, DTNB colorimetric CoA detection; inhibition, % at 12.5 µM; 0.098% of 360,000 active; AID 602405; in the data active means inhibition above about 16%, passing the limit was not always enough; inconclusive means no clear call, values can overlap the other calls
FN deposit inh: fibronectin deposition inhibition. AH1F fibroblasts, Alexa488-fibronectin deposition fluorescence, overnight. inhibition, % at 12.6 µM. 0.086% of 350,000 active. AID 743247;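 active means mean inhibition across replicates of 30% or more, regardless of how many single replicates reach that level; inconclusive means mean under 30% yet at least half of replicates reach 30%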
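Schedule: 1 h cell adhesion before compound, then overnight fibronectin incubation; test system: AH1F fibroblast monolayer depositing Alexa488-labelled fibronectin into matrix; quantity: 10000 AH1F cells per well; probe or stimulus: fluorescent fibronectin at 24 nM final; signal: fluorescence, ex 485 nm, em 525 nm; evaluation: percent inhibition as loss of matrix-bound fibronectin fluorescence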
Env fusion inh: blocks HIV Env-driven cell-cell fusion | HeLa-JRFL Env/CEM21 cell fusion, luciferase | inhibition, % at 12.3 µM | 1.1% of 360,000 active;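 active means mean replicate inhibition score of at least 50 and every replicate individually at or above 50; inconclusive means only one of the two criteria met; inactive means mean below 50 and not all replicates reaching 50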
Large screens that a line does not name were inactive; [ ] = dose if it differs, or a comment.

Cc1ccc(S(=O)(=O)/N=C2\C=C(Nc3cccc(C(=O)O)c3)C(=O)c3ccccc32)c(C)c1	none (no result: PGC1a acetyl inh)
OC[C@@H]1[C@H](c2ccc(/C=C/c3ccccc3)cc2)[C@H]2CN(CCC(F)(F)F)CCCCN12	none (no result: rRNA inh HTS, FN deposit inh, Env fusion inh)
COc1cccc(NC(=O)COC(=O)c2sccc2C)c1	rRNA inh HTS -21
CN(C)C(=O)C[C@H]1CC[C@H]2[C@@H](COC[C@H](O)CN2CC2CCCC2)O1	DENV2 CPE 48 (no result: Env fusion inh)
COc1ccc2c3c([nH]c2c1)[C@@H](CO)N(S(C)(=O)=O)CC31CN(C(=O)c2ccccc2)C1	DENV2 CPE 23 (no result: PglD DTNB, Env fusion inh)
COCCN(C[C@@H]1[C@H](c2ccccc2)[C@@H](CO)N1C(=O)C1CCC1)C(C)=O	none (no result: FN deposit inh, Env fusion inh)
CCC(C)Oc1cc(-c2ccnc(Nc3cccc(Cl)c3)n2)ccn1 (stereo not drawn)	Env fusion inh 66 (no result: PGC1a acetyl inh)
C[C@@H]1CN([C@@H](C)CO)C(=O)c2cc(NC(=O)c3ccccc3)ccc2O[C@@H](C)CCCCO[C@H]1CN(C)Cc1ccc(C(F)(F)F)cc1	DENV2 CPE 48.6 (no result: FN deposit inh)
C[C@@H]1CN([C@H](C)CO)C(=O)c2cc(-c3ccc(C#N)cc3)cnc2O[C@H]1CN(C)Cc1cncnc1	DENV2 CPE inconclusive
COCCNC(=O)C[C@H]1CC[C@H]2[C@@H](COC[C@H](O)CN2C(=O)Nc2ccc3c(c2)OCO3)O1	none
O=C(CNC(=O)C(c1ccccc1)c1ccccc1)N/N=C/c1ccc(O)cc1O	rRNA inh HTS -20 (no result: PGC1a acetyl inh, PglD DTNB)
N#Cc1c(Cl)cccc1Oc1ccc(S(=O)(=O)Nc2ccccc2)cc1	rRNA inh HTS -28
CC(C)NC(=O)Nc1ccc2c(c1)C(=O)N([C@@H](C)CO)C[C@H](C)[C@H](CN(C)Cc1ccc(C(F)(F)F)cc1)OCCCC[C@@H](C)O2	none
CN1C(=O)c2cc(NS(=O)(=O)c3ccccc3F)ccc2OC[C@@H]2O[C@H](CC(=O)NC3Cc4ccccc4C3)CC[C@@H]21	Env fusion inh 63[16.7 µM] (no result: PGC1a acetyl inh)
Cc1ccc(NC(=O)NCc2ccccn2)cc1	none (no result: rRNA inh HTS, DENV2 CPE)
CN1CCN(C(=O)C[C@@H]2C=C[C@@H](NS(=O)(=O)c3cccc(F)c3)[C@H](CO)O2)CC1	none
Cc1cccc(C(=O)Oc2c(Br)cc(Br)cc2/C=N/NC(=O)c2ccncc2)c1	none
CO[C@@H]1CN(C)C(=O)c2ccc(NC(=O)C3CC3)cc2OC[C@@H](C)N(C(=O)CN(C)C)C[C@H]1C	none (no result: Env fusion inh)
COc1ccc(C(=O)C(CN2CCOCC2)c2ccccc2)cc1 (stereo not drawn)	rRNA inh HTS -50 (no result: FN deposit inh, Env fusion inh)
CNC(=O)C[C@H]1CC[C@@H]2[C@H](COC[C@H](O)CN2C(=O)c2ccccn2)O1	none (no result: Env fusion inh)
CCCC[C@@H]1CNCCN1CCc1cccc2ccccc12	rRNA inh HTS -20, DENV2 CPE inconclusive (no result: PGC1a acetyl inh)
Cc1cccc(CNc2ncnc3ccc(-c4ccc5c(c4)OCCO5)cc23)c1	Env fusion inh 80
CCOCCCn1c(SCC(=O)NCc2ccco2)nc2c(sc3ccccc32)c1=O	Env fusion inh 56 (no result: PGC1a acetyl inh, DENV2 CPE)
COc1ccc(CN(C)C[C@H]2OCCCC[C@H](C)Oc3ccc(N(C)C)cc3C(=O)N([C@@H](C)CO)C[C@@H]2C)cc1	none (no result: FN deposit inh)
O=c1nccc(N/N=C/c2ccccc2O)[nH]1	none (no result: PGC1a acetyl inh, PglD DTNB)
C[C@@H]1CCCCO[C@H](CN(C)C(=O)NC2CCCCC2)[C@@H](C)CN([C@H](C)CO)C(=O)c2cc(NC(=O)Nc3ccccc3)ccc2O1	none
COc1cccc(/C=N/Nc2ccnc(=O)[nH]2)c1O	Env fusion inh 65
C[C@H]1CN([C@@H](C)CO)S(=O)(=O)c2ccc(C#Cc3ccc(F)cc3)cc2O[C@@H]1CN(C)C	none
COC(=O)CCC(=O)OC1(C)C(=O)C2=CN(Cc3ccc(OC)cc3)C(c3ccc(OC)cc3)=CC2=C(Br)C1=O (stereo not drawn)	DENV2 CPE 22.9
Cc1noc(C)c1NC(=O)N[C@H]1C=C[C@@H](CC(=O)NCCCN(C)C)O[C@@H]1CO	none (no result: Env fusion inh)
CCN(CC(O)c1cccc(O)c1)C(=O)C12CC3CC(CC(C3)C1)C2 (stereo not drawn)	Env fusion inh 74
O=S(=O)(c1ccc(F)cc1)N1CC[C@@H]2[C@@H](CO)Nc3ccc(C#Cc4cccc(F)c4)cc3[C@@H]21	DENV2 CPE 24 (no result: PglD DTNB, Env fusion inh)
COc1ccc(S(=O)(=O)Nc2ccc3c(c2)CC(=O)N([C@@H](C)CO)C[C@@H](C)[C@@H](CN(C)S(=O)(=O)c2ccc(F)cc2)O3)cc1	none (no result: FN deposit inh)
Cn1cccc1-c1cc(C(=O)N/N=C/c2ccc(F)cc2)[nH]n1	none
COc1ccc(S(=O)(=O)N(C)C[C@H]2Oc3c(NC(=O)Nc4cccc5ccccc45)cccc3C(=O)N([C@@H](C)CO)C[C@@H]2C)cc1	none
CCN(CC)S(=O)(=O)c1ccc(O)c(C(=O)OCC(=O)NC23CC4CC(CC(C4)C2)C3)c1	rRNA inh HTS -21
CCS(=O)(=O)N1CCCCN2[C@H](CO)[C@H](c3ccc(-c4ccc(C#N)cc4)cc3)[C@@H]2C1	none (no result: FN deposit inh, Env fusion inh)
COC(=O)c1cn(CCOc2ccc(C)cc2)c2ccccc12	none (no result: rRNA inh HTS, DENV2 CPE)
Cc1noc(C)c1S(=O)(=O)N(C)C[C@H]1OCCCC[C@H](C)Oc2ccc(NC(=O)Nc3ccc(C(F)(F)F)cc3)cc2C(=O)N([C@@H](C)CO)C[C@@H]1C	Env fusion inh 66[16.7 µM] (no result: FN deposit inh)
CCC(=O)N(C)C[C@H]1Oc2cc(-c3cccc(OC)c3)ccc2S(=O)(=O)N([C@@H](C)CO)C[C@@H]1C	none
O=C1C=CC(O)C2(CO)OC12 (stereo not drawn)	DENV2 CPE 25.2 (no result: PGC1a acetyl inh)
CCN(CC)CCN(C(=O)C1CCCCC1)c1nc2cc3c(cc2s1)OCO3	rRNA inh HTS -18
COC(=O)c1c(F)c(F)c(N2CCOCC2)c(F)c1F	none (no result: rRNA inh HTS, DENV2 CPE, FN deposit inh, Env fusion inh)
Nc1c(C(=O)Nc2ccccc2)sc2ncc([N+](=O)[O-])cc12	none
COc1cc(C(=S)N2CCCCC2)ccc1OCC(=O)Nc1ccc(F)cc1	DENV2 CPE 98 (no result: PGC1a acetyl inh)
CC(c1ccccc1C(O)c1ccccc1)N(C)C (stereo not drawn)	none (no result: DENV2 CPE, FN deposit inh, Env fusion inh)
C[C@H](CO)N1C[C@H](C)[C@@H](CN(C)C(=O)Nc2ccc(C(F)(F)F)cc2)Oc2c(NC(=O)c3cnccn3)cccc2C1=O	DENV2 CPE inconclusive (no result: Env fusion inh)
COc1cccc(N2CCN(C(=O)c3cccc(NC4=NC5CS(=O)(=O)CC5S4)c3)CC2)c1 (stereo not drawn)	DENV2 CPE 35
Cc1ccc(S(=O)(=O)Nc2cccc3c2O[C@H](CN(C)S(=O)(=O)c2cccs2)[C@@H](C)CN([C@@H](C)CO)C3=O)cc1	DENV2 CPE 63 (no result: FN deposit inh)
C[C@@H]1CN([C@@H](C)CO)C(=O)c2cc(NS(=O)(=O)c3ccc(Cl)cc3)ccc2O[C@@H]1CN(C)Cc1ccc(C(=O)Nc2ccccc2N)cc1	none (no result: FN deposit inh, Env fusion inh)
C[C@@H]1CN([C@H](C)CO)C(=O)c2cccc(NC(=O)c3cnccn3)c2O[C@@H]1CN(C)C	none (no result: FN deposit inh, Env fusion inh)
N#Cc1ccc(C(=O)N2CCC3CC2c2cc(N4CCCCC4)ccc23)cc1 (stereo not drawn)	rRNA inh HTS -33
CCC(=O)N[C@@H]1CC[C@@H](CC(=O)NCc2ccccc2OC)O[C@H]1CO	none (no result: FN deposit inh)
COc1ccc(-c2csc(CCn3nc(C)cc3C)n2)cc1OC	FN deposit inh 37
COc1cccc(S(=O)(=O)N[C@H]2C=C[C@H](CC(=O)NCc3ccc(F)cc3)O[C@H]2CO)c1	none
CCC(=O)N1CCC2(CC1)CN(C(=O)CN1CCOCC1)[C@H](CO)c1c2c2ccc(OC)cc2n1C	none (no result: PGC1a acetyl inh, PglD DTNB, FN deposit inh)
CCCOc1ccc(N2C(=O)CC(N(CCOC34CC5CC(CC(C5)C3)C4)C(C)=O)C2=O)cc1 (stereo not drawn)	Env fusion inh 57
